One assay has as its target T1, Interstitial collagenase (Homo sapiens, UniProt P03956).
T1 sequence (P03956 whole entry): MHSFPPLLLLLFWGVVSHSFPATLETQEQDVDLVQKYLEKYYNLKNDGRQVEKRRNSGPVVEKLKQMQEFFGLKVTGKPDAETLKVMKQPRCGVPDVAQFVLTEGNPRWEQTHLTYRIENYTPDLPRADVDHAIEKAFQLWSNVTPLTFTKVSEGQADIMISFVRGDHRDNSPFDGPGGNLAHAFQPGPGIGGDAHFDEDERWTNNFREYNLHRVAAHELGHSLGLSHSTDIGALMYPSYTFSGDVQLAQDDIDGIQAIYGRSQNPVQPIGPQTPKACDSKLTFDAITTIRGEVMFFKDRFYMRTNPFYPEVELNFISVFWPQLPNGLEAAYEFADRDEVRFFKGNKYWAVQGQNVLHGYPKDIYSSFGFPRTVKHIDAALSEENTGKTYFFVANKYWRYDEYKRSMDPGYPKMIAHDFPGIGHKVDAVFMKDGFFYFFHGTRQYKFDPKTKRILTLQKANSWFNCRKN
Kind of assay: Inhibition of Matrix metalloprotease-1 in MMPi assay.

Assay [1] concerns the target 72 kDa type IV collagenase (Homo sapiens, UniProt P08253). Kind of assay: Inhibition of Matrix metalloprotease-2 in MMPi assay.
Assay [2] concerns HT-1080. Kind of assay: Cytotoxicity as percentage of dead cells at 5 uM using Trypan Blue test on HT1080 cells. It counts as functional, Homo sapiens. A digest of the protocol: (§1)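 HT1080 cells stably transfected to overexpress MT1-MMP, seeded at 10⁵ cells/well and kept overnight at 37 °C. Washed free of serum, then given serum-free DMEM with insulin, transferrin and selenium. Compound added at 0, 1, 5 or 10 (micromolar) to duplicate wells for 24 h. Trypsinized cells mixed 1:1 with 0.4% trypan blue for 5 min. Blue-stained and total cells counted on haemocytometer upper and lower grids. % dead = mean of duplicates minus untreated wells.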

Assay [3] relates to HT-1080. Kind of assay: Cytotoxicity as percentage of dead cells at 1 uM using Trypan Blue test on HT1080 cells. It counts as functional, Homo sapiens. A digest of the protocol: as §1
Assay [4] has as its system HT-1080. Kind of assay: Cytotoxicity as percentage of dead cells at 10 uM using Trypan Blue test on HT1080 cells. It counts as functional, Homo sapiens. Summed up: as §1
Assay [5] deals with Matrix metalloproteinase-9 (Homo sapiens, UniProt P14780). Put plainly: Inhibition of Matrix metalloprotease-9 in MMPi assay.
Assay [6] concerns Matrix metalloproteinase-14. Kind of assay: Inhibition of Matrix metalloprotease-14 in MMPi assay.
Assay [7] deals with Matrix metalloproteinase-14 (Homo sapiens, UniProt P50281). Kind of assay: Inhibition of Matrix metalloprotease-14 in MMPi assay.

pIC50: −log10 of the molar value. A value given as a limit tells only on which side of the number the result lay.

One may read the pIC50 as the negative decadic logarithm of the IC50, by convention in mol/L.

Chain of 72 kDa type IV collagenase (P08253 whole entry): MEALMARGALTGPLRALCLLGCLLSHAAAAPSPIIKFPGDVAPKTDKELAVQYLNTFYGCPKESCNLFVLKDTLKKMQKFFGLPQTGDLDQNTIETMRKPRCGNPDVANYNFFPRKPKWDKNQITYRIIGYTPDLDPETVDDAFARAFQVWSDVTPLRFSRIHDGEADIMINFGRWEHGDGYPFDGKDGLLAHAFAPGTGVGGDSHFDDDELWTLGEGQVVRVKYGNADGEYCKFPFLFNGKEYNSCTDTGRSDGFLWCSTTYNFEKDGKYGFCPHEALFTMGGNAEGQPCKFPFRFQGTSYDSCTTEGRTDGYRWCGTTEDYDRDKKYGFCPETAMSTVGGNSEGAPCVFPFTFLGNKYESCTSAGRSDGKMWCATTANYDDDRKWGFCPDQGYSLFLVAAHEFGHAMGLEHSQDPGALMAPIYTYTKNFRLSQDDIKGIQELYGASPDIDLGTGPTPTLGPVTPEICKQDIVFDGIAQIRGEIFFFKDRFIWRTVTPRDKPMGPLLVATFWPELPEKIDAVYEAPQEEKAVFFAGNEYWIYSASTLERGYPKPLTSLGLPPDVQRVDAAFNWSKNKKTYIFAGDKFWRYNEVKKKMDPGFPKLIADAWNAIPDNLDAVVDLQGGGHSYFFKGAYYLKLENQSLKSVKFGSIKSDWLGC
Chain of Matrix metalloproteinase-9 (P14780 whole entry): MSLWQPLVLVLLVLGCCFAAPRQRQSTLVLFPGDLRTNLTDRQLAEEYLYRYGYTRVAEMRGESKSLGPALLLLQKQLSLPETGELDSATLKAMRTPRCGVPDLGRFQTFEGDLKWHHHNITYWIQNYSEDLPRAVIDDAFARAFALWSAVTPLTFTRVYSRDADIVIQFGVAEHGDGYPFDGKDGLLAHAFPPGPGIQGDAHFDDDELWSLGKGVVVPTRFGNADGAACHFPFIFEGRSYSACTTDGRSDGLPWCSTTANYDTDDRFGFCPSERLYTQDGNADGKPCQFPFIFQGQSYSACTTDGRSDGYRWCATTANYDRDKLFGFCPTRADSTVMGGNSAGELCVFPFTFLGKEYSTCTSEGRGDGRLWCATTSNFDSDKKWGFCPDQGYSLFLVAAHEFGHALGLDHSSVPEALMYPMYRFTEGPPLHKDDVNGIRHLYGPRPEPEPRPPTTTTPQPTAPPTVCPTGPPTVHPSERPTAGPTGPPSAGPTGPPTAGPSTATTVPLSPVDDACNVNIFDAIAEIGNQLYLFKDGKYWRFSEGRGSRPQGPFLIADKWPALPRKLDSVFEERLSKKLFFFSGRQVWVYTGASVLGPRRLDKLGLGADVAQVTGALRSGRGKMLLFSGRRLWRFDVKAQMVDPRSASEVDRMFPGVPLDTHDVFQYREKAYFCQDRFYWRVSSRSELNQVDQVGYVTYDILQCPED

For the compound `CC(C)ON([C@H](CCNC(=O)CCCNC(=O)c1cccc(C(=O)NCCCC(=O)NCC[C@H](C(=O)NO)N(OC(C)C)S(=O)(=O)c2ccc(-c3ccccc3)cc2)c1)C(=O)NO)S(=O)(=O)c1ccc(-c2ccccc2)cc1`, the pIC50 was 6.40 on Interstitial collagenase, 8.01 in assay [1], 8.08 in assay [5] and 7.47 in assay [6]. For the same compound, the Dead cells in the assay on HT-1080 [2] is 5%; in the assay on HT-1080 [3], 0%; in the assay with HT-1080 [4], 10%.

Take `CC(C)ON([C@H](CCNC(=O)c1cccc(C(=O)NCC[C@H](C(=O)O)N(OC(C)C)S(=O)(=O)c2ccc(-c3ccccc3)cc2)c1)C(=O)O)S(=O)(=O)c1ccc(-c2ccccc2)cc1`: the pIC50 in assay [1] was less than 6.00; in assay [5] it was less than 4.52.

For the compound `CC(C)ON([C@H](CCNC(=O)c1cccc(C(=O)NCC[C@H](C(=O)NO)N(OC(C)C)S(=O)(=O)c2ccc(-c3ccccc3)cc2)c1)C(=O)NO)S(=O)(=O)c1ccc(-c2ccccc2)cc1`, the pIC50 against Interstitial collagenase was 5.00; in assay [1], 6.71; in assay [7], 5.83; in assay [5], 6.01.

For the compound `CC(C)ON([C@H](CCNC(=O)OCc1ccccc1)C(=O)NO)S(=O)(=O)c1ccc(-c2ccccc2)cc1`, the pIC50 on Interstitial collagenase is less than 5.52. In addition, the values for the Dead cells with HT-1080 [2], in the assay with HT-1080 [3] and in the assay with HT-1080 [4] were 20%, 4% and 35%, respectively.

Values taken from ChEMBL document CHEMBL1144383, “A new development of matrix metalloproteinase inhibitors: twin hydroxamic acids as potent inhibitors of MMPs” (Bioorg Med Chem Lett, 2005).
